# Several values for one entry are separate records, joined by “and”; a condition that tells them apart may be missing. Equal values may be shown once. Read-outs that look alike come from different tables or passages of the source.
# Legend:
# CYP3A4 = settings: ref data on file; cited from earlier work
# CLL/SLL [1] = assay: Threshold analysis; type: in vivo, human; settings: threshold 300 ng/mL
# CYP1A2 = settings: ref data on file; cited from earlier work
# [2] = rats; ref data on file; cited from earlier work
# [3] = monkeys; ref data on file; cited from earlier work
# CLL/SLL [4] = assay: Best overall response in CLL/SLL subjects, phase 1b study AVL‐292‐003; type: in vivo, human
# [5] = Population pharmacokinetic analysis of CC‐292; type: in vivo, human
# Outline: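 Data came from healthy volunteers (50, 100 or 200 mg or placebo orally QD for 7 days; intensive sampling predose to 24 h on days 1 and 7, troughs on days 3–6) and patients (sparse cycle 1–3 samples). Plasma was assayed by LC-MS/MS (LLOQ ≤0.5 ng/mL, labeled internal standard). The NONMEM FOCE-I 2-compartment model with first-order absorption and lag used ln-transformed data and separate residual error per population. There were 1000 bootstrap runs with 5th–95th percentile CIs.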
# [6] = rats; ref data on file; cited from earlier work; remark: listed apart in the source
# CLL/SLL [7] = assay: Exposure‐response analysis; type: in vivo, human
# Outline: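 In relapsed/refractory CLL/SLL patients from the phase 1b study, log-transformed steady-state AUC came from noncompartmental analysis. ORR (CR, CRi or PR; updated iwCLL criteria) was modeled as responder vs nonresponder by logistic regression, first univariate, then multivariate with stepwise forward/backward covariate selection. Covariates were age, BSA, sex, race, QD vs BID regimen, CLcr, bilirubin, albumin, ALT and AST.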
# [8] = based on final population PK parameters
compound,measurement,setting,value
C=CC(=O)Nc1cccc(Nc2nc(Nc3ccc(OCCOC)cc3)ncc2F)c1 [CC‐292],metabolism by CYP3A4,CYP3A4,extensively metabolized
same,duration/coverage at and above the threshold concentration,CLL/SLL [1]; 375 mg BID,~10.4 h
same,duration/coverage at and above the threshold concentration,CLL/SLL [1]; 750 mg QD,6.6 h
same,metabolism by CYP1A2,CYP1A2,extensively metabolized
same,CC‐292–derived radioactivity excreted in the bile,[2],~79 % of the dose
same,extent of bioavailability,[3],11%
same,Best overall response: Complete response,CLL/SLL [4]; 125 mg QD,0 n (%)
same,Best overall response: Partial response,CLL/SLL [4]; 125 mg QD,1 (33.3) n (%)
same,Best overall response: Progression disease,CLL/SLL [4]; 125 mg QD,0 n (%)
same,Best overall response: Stable disease,CLL/SLL [4]; 125 mg QD,2 (66.7) n (%)
same,Overall response rate,CLL/SLL [4]; 125 mg QD,1 (33.3) n (%)
same,Best overall response: Complete response,CLL/SLL [4]; 250 mg QD,0 n (%)
same,Best overall response: Partial response,CLL/SLL [4]; 250 mg QD,0 n (%)
same,Best overall response: Progression disease,CLL/SLL [4]; 250 mg QD,0 n (%)
same,Best overall response: Stable disease,CLL/SLL [4]; 250 mg QD,1 (100) n (%)
same,Overall response rate,CLL/SLL [4]; 250 mg QD,0 n (%)
same,Best overall response: Complete response,CLL/SLL [4]; 375 mg BID,0 n (%)
same,Best overall response: Partial response,CLL/SLL [4]; 375 mg BID,4 (66.7) n (%)
same,Best overall response: Progression disease,CLL/SLL [4]; 375 mg BID,0 n (%)
same,Best overall response: Stable disease,CLL/SLL [4]; 375 mg BID,2 (33.3) n (%)
same,Overall response rate,CLL/SLL [4]; 375 mg BID,4 (66.7) n (%)
same,Best overall response: Complete response,CLL/SLL [4]; 400 mg QD,0 n (%)
same,Best overall response: Partial response,CLL/SLL [4]; 400 mg QD,1 (25.0) n (%)
same,Best overall response: Progression disease,CLL/SLL [4]; 400 mg QD,0 n (%)
same,Best overall response: Stable disease,CLL/SLL [4]; 400 mg QD,3 (75.0) n (%)
same,Overall response rate,CLL/SLL [4]; 400 mg QD,1 (25.0) n (%)
same,Best overall response: Complete response,CLL/SLL [4]; 500 mg BID,0 n (%)
same,Best overall response: Partial response,CLL/SLL [4]; 500 mg BID,19 (61.3) n (%)
same,Best overall response: Progression disease,CLL/SLL [4]; 500 mg BID,0 n (%)
same,Best overall response: Stable disease,CLL/SLL [4]; 500 mg BID,12 (38.7) n (%)
same,Overall response rate,CLL/SLL [4]; 500 mg BID,19 (61.3) n (%)
same,Best overall response: Complete response,CLL/SLL [4]; 625 mg QD,0 n (%)
same,Best overall response: Partial response,CLL/SLL [4]; 625 mg QD,0 n (%)
same,Best overall response: Progression disease,CLL/SLL [4]; 625 mg QD,0 n (%)
same,Best overall response: Stable disease,CLL/SLL [4]; 625 mg QD,1 (100) n (%)
same,Overall response rate,CLL/SLL [4]; 625 mg QD,0 n (%)
same,Best overall response: Complete response,CLL/SLL [4]; 750 mg QD,0 n (%)
same,Best overall response: Partial response,CLL/SLL [4]; 750 mg QD,12 (41.4) n (%)
same,Best overall response: Progression disease,CLL/SLL [4]; 750 mg QD,1 (3.4) n (%)
same,Best overall response: Stable disease,CLL/SLL [4]; 750 mg QD,16 (55.2) n (%)
same,Overall response rate,CLL/SLL [4]; 750 mg QD,12 (41.4) n (%)
same,Best overall response: Complete response,CLL/SLL [4]; 1000 mg QD,0 n (%)
same,Best overall response: Partial response,CLL/SLL [4]; 1000 mg QD,4 (57.1) n (%)
same,Best overall response: Progression disease,CLL/SLL [4]; 1000 mg QD,0 n (%)
same,Best overall response: Stable disease,CLL/SLL [4]; 1000 mg QD,3 (42.9) n (%)
same,Overall response rate,CLL/SLL [4]; 1000 mg QD,4 (57.1) n (%)
same,Best overall response: Complete response,"CLL/SLL [4]; Total, all cohorts",0 n (%)
same,Best overall response: Partial response,"CLL/SLL [4]; Total, all cohorts",41 (50.0) n (%)
same,Best overall response: Progression disease,"CLL/SLL [4]; Total, all cohorts",1 (1.2) n (%)
same,Best overall response: Stable disease,"CLL/SLL [4]; Total, all cohorts",40 (48.8) n (%)
same,Overall response rate,"CLL/SLL [4]; Total, all cohorts",41 (50.0) n (%)
same,interindividual variability for V2/F,[5]; base model,88%
same,distribution rate,[5]; [8],0.11 h⁻¹
same,elimination rate,[5]; [8],0.85 h⁻¹
same,"Alag1, Bootstrap Estimate (95%CI)",[5]; bootstrap N = 1000,0.428 (0.414‐0.439) h
same,"CL/F, Bootstrap Estimate (95%CI)",[5]; bootstrap N = 1000,131.9 (109.0‐166.6) L/h
same,"Effect of age on V2/F, Bootstrap Estimate (95%CI)",[5]; bootstrap N = 1000,0.946 (0.592‐1.355)
same,"Interindividual variability ωV2/F: ωCL/F, Bootstrap Estimate (95%CI)",[5]; bootstrap N = 1000,0.321 (0.198‐0.461)
same,"Interindividual variability ω^2 CL/F, Bootstrap Estimate (95%CI)",[5]; bootstrap N = 1000,0.306 (0.202‐0.454)
same,"Interindividual variability ω^2 V2/F, Bootstrap Estimate (95%CI)",[5]; bootstrap N = 1000,0.750 (0.526‐1.010)
same,"Q/F, Bootstrap Estimate (95%CI)",[5]; bootstrap N = 1000,18.4 (15.3‐21.7) L/h
same,"V2/F, Bootstrap Estimate (95%CI)",[5]; bootstrap N = 1000,156.4 (130.2‐187.8) L
same,"V3/F, Bootstrap Estimate (95%CI)",[5]; bootstrap N = 1000,71.7 (61.4‐83.5) L
same,"ka, Bootstrap Estimate (95%CI)",[5]; bootstrap N = 1000,0.97 (0.86‐1.11) h^−1
same,"Residual variability HNP, Bootstrap Estimate (95%CI)","[5]; bootstrap N = 1000, healthy normal study subjects",0.230 (0.180‐0.288)
same,"Residual variability Patients, Bootstrap Estimate (95%CI)","[5]; bootstrap N = 1000, patients",0.654 (0.537‐0.708)
same,Vd/F,"[5]; both, human, plasma, oral",158 L
same,clearance,"[5]; both, human, plasma, oral",2230 mL/min
same,interindividual variability for V2/F,[5]; final model (age included),86%
same,"Alag1, absorption lag time, Estimate",[5]; final population PK model,0.427 h
same,"Interindividual variability ωV2/F: ωCL/F, Estimate",[5]; final population PK model,0.328
same,"Interindividual variability ω^2 CL/F, Estimate",[5]; final population PK model,0.317
same,"Interindividual variability ω^2 V2/F, Estimate",[5]; final population PK model,0.755
same,lower CL/F in female subjects compared to male subjects,[5]; final population PK model,26%
same,"Residual variability HNP, Estimate","[5]; final population PK model, healthy normal study subjects",0.234
same,"ka, first‐order absorption rate constant, Estimate","[5]; final population PK model, oral, healthy subjects and patients",0.97 h⁻¹ and 0.974 h⁻¹
same,"Residual variability Patients, Estimate","[5]; final population PK model, patients",0.659
same,"Effect of age on V2/F, Estimate","[5]; final population PK model, power exponent",0.946
same,"CL/F, apparent clearance, Estimate","[5]; final population PK model, typical value for male subjects",134 L/h and 134.0 L/h
same,CL/F relative to Q/F (Q/F lower than CL/F),[5]; in vivo,7.2 fold and ~7 fold
same,differences in drug exposures between female and male subjects,[5]; in vivo,below 26%
same,extent of bioavailability,[6],57%
same,mean ORR,CLL/SLL [7]; first quartile of average AUC,35%
same,mean ORR,CLL/SLL [7]; fourth quartile of average AUC,50.2%

# Reference: article PMC5599992 (Journal of Clinical Pharmacology, 2017)
